Published values from different studies.
Protocols differ between the studies behind these lines.
Transmembrane protease serine 6: Transmembrane protease serine 6 (Homo sapiens, UniProt Q8IU80)
Palmitoyl-protein thioesterase 1: Palmitoyl-protein thioesterase 1 (Homo sapiens, UniProt P50897)

CNc1ncc2c(/C=C/C(=O)N3CCC(OC)CC3)nn(Cc3cccc(C(F)(F)F)c3)c2n1
remaining activity (Cyclin-dependent kinase 6, with cyclin D2 (CDK6, Homo sapiens, UniProt Q00534); enzyme activity, inhibitor, radiometric; 1 µM): 92%

CC[C@@H](C)[C@H](NC(=O)[C@H](Cc1cscn1)NC(=O)CCc1ccccc1)C(=O)N[C@@H](CCCNC(=N)N)C(=O)c1nc2ccccc2s1
remaining activity (Transmembrane protease serine 6; enzyme activity, inhibitor; 0.1 µM): 1%

COc1cc(-c2cncc3c2CN(C)Cc2cc(N4CCNCC4)ccc2-3)cc(OC)c1OC
remaining activity (Epidermal growth factor receptor (EGFR, Homo sapiens, UniProt P00533, L858R); enzyme activity, inhibitor; 1 µM): 36%

Cc1ccc2c(-c3cc4c(CN5CCN(Cc6ccccn6)CC5)cnc(C)c4o3)cc(=O)oc2c1
inhibition (Epidermal growth factor receptor (EGFR, Homo sapiens, UniProt P00533, L858R/T790M); enzyme activity, inhibitor, ADP detection; 1 µM): 65 to 75%

CC(=O)O[C@@]12CO[C@@H]1C[C@H](O)[C@@]1(C)C(=O)[C@H](O)C3=C(C)[C@@H](OC(=O)[C@H](O)[C@@H](NC(=O)OC(C)(C)C)c4ccccc4)C[C@@](O)([C@@H](OC(=O)c4ccccc4)[C@H]21)C3(C)C
inhibition (Palmitoyl-protein thioesterase 1; enzyme activity, inhibitor; 125 µM): 10.3%

N=C(N)NCCC[C@H](NC(=O)[C@H](CC1CC1)NC(=O)[C@H](Cc1cscn1)NC(=O)CCc1ccccc1)C(=O)c1nc2ccccc2s1
remaining activity (Transmembrane protease serine 6; enzyme activity, inhibitor; 0.1 µM): 77%

O=C([O-])CCCCCCCNC(=O)c1ccccc1O.[Na+]
inhibition (Palmitoyl-protein thioesterase 1; enzyme activity, inhibitor; 125 µM): 9.21%

N=C(N)NCCC[C@H](NC(=O)[C@@H](NC(=O)[C@H](Cc1cscn1)NC(=O)CCc1ccccc1)C(c1ccccc1)c1ccccc1)C(=O)c1nc2ccccc2s1
remaining activity (Transmembrane protease serine 6; enzyme activity, inhibitor; 0.1 µM): 65%

CC1CNC(=O)NC1=O (stereo not drawn)
inhibition (Palmitoyl-protein thioesterase 1; enzyme activity, inhibitor; 125 µM): -1.19%

C=CC(=O)N1CCC(COCC(=O)N2CCN(c3nc(-c4cnc(N)nc4C(F)F)nc(N4CCOC[C@@H]4C)n3)CC2)CC1
remaining binding (Mitogen-activated protein kinase 4 (MAPK4, Homo sapiens, UniProt P31152); binding, competition with immobilised ligand; 1 µM): 100%

O=C(CCCN1CC=C(n2c(=O)[nH]c3ccccc32)CC1)c1ccc(F)cc1
inhibition (Palmitoyl-protein thioesterase 1; enzyme activity, inhibitor; 125 µM): 1.07%

N=C(N)NCCC[C@H](NC(=O)[C@@H](NC(=O)[C@H](Cc1cscn1)NC(=O)CCc1ccccc1)C1CC1)C(=O)c1nc2ccccc2s1
remaining activity (Transmembrane protease serine 6; enzyme activity, inhibitor; 0.1 µM): 88%

CCCCC/C=C\C/C=C\CCCCCCCC(=O)O
inhibition (Palmitoyl-protein thioesterase 1; enzyme activity, inhibitor; 156 µM): 40.4%

C=CCCCCCC(C)(NC(=O)[C@H](Cc1cscn1)NC(=O)CCc1ccccc1)C(=O)N[C@@H](CCCNC(=N)N)C(=O)c1nc2ccccc2s1 (stereo partly drawn)
remaining activity (Transmembrane protease serine 6; enzyme activity, inhibitor; 0.1 µM): 101%

Cc1cc([C@@H](C)Nc2ccccc2C(=O)O)c2nc(N3CCC(F)(F)CC3)c(C#N)c(=O)n2c1
remaining binding (SRSF protein kinase 3 (SRPK3, Homo sapiens, UniProt Q9UPE1); binding, competition with immobilised ligand; 1 µM): 77%
